Laboratory results from ChEMBL document CHEMBL1649090, “Discovery of (7R)-14-cyclohexyl-7-{[2-(dimethylamino)ethyl](methyl) amino}-7,8-dihydro-6H-indolo[1,2-e][1,5]benzoxazocine-11-carboxylic acid (MK-3281), a potent and orally bioavailable finger-loop inhibitor of the hepatitis C virus NS5B polymerase” (J Med Chem, 2011).
The source made the active and inactive calls. The calls are words filed in the database; no cut-off is given here.

Columns and labels:
Hepatitis C virus [1] = experiment: Antiviral activity against HCV1b infected in human Huh-7 cells assessed as inhibition of viral RNA replication after 96 hrs by ELISA assay in presence of 10% fetal calf serum; format: functional, organism-based, Hepacivirus hominis; conditions: genotype 1b, Huh-7, 96 h
Hepatitis C virus [2] = experiment: Inhibition of HCV1b NS5B delta21 polymerase after 1 hr; format: single protein, Hepatitis C virus subtype 1b
Method in brief: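 Enzyme inhibition IC50 measured on genotype 1b HCV NS5B polymerase truncated by 21 C-terminal residues (ΔC21).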

[3] = AUC in Sprague-Dawley rat at 3 mg/kg, po; format: ADME, organism-based; design: dose 3 mg/kg, route oral; conditions: plasma
Method in brief: (§1)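 Single-dose rat PK with the compound given as its TFA salt to Sprague-Dawley rats (n = 3) in DMSO/PEG400/water 20%/60%/20%. Dosing was 3 mg/kg iv and 3 mg/kg po.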

[4] = Oral bioavailability in Sprague-Dawley rat at 3 mg/kg; format: ADME, organism-based; conditions: in vivo; method in brief: as §1
[5] = Drug level in Sprague-Dawley rat liver at 3 mg/kg, po after 6 hrs; format: ADME, organism-based; design: dose 3 mg/kg, route oral; conditions: read-out: Drug uptake
Method in brief: (§2)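 Sprague-Dawley rats (n = 3) received the compound as its TFA salt in DMSO/PEG400/water 20%/60%/20%, as a single iv dose of 3 mg/kg or a single oral dose of 3 mg/kg. Liver tissue and plasma concentrations were measured 6 h after the oral dose.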

[6] = Intrinsic clearance in rat liver microsomes assessed per mg of protein; format: ADME, Microsome
[7] = Intrinsic clearance in dog liver microsomes assessed per mg of protein; format: ADME, Canis lupus familiaris, Microsome
[8] = Intrinsic clearance in human liver microsomes assessed per mg of protein; format: ADME, Microsome
[9] = Ratio of drug level in liver to plasma in Sprague-Dawley rat liver at 3 mg/kg, po after 6 hrs; format: ADME, organism-based; design: dose 3 mg/kg, route oral; method in brief: as §2
Hepatitis C virus [10] = experiment: Antiviral activity against HCV1a; format: functional, organism-based, Hepacivirus hominis; conditions: subtype 1a
Hepatitis C virus [11] = experiment: Antiviral activity against HCV1b BK; format: functional, organism-based, Hepacivirus hominis; conditions: genotype 1b BK
Hepatitis C virus [12] = experiment: Antiviral activity against HCV3a; format: functional, organism-based, Hepacivirus hominis; conditions: genotype 3a
Hepatitis C virus [13] = experiment: Antiviral activity against HCV2a; format: functional, organism-based, Hepacivirus hominis; conditions: genotype 2a
Hepatitis C virus [14] = experiment: Antiviral activity against HCV2b; format: functional, organism-based, Hepacivirus hominis; conditions: genotype 2b
[15] = Clearance in Sprague-Dawley rat at 3 mg/kg, iv and 3 mg/kg, po; format: ADME, organism-based; conditions: in vivo
Method in brief: (§3)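 Single-dose PK of the bis-HCl salt, n = 3 per species (dog po n = 2). Intravenous doses: rat 3, dog 1, rhesus 2 mg/kg, in DMSO/PEG400/water 20%/60%/20%. Oral doses: rat 3, dog 2, rhesus 4 mg/kg, in PEG400 for rat and dog and PEG400/water 70%/30% for rhesus.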

[16] = Volume of distribution at steady state in Sprague-Dawley rat at 3 mg/kg, iv and 3 mg/kg, po; format: ADME, organism-based; conditions: in vivo, read-out: Vdss
Method in brief: (§4)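 Single iv and single oral doses, given as the bis-HCl salt, in rat, dog and rhesus, n = 3 per species (dog oral n = 2). The iv vehicle was DMSO/PEG400/water 20%/60%/20%. Oral vehicle was PEG400 for rat and dog and PEG400/water 70%/30% for rhesus. Values are mean ± SD.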

[17] = Terminal half life in Sprague-Dawley rat at 3 mg/kg, iv and 3 mg/kg, po; format: ADME, organism-based; conditions: in vivo; method in brief: as §3
[18] = Cmax in Sprague-Dawley rat at 3 mg/kg, iv and 3 mg/kg, po; format: ADME, organism-based; conditions: in vivo; method in brief: as §3
[19] = Clearance in dog at 1 mg/kg, iv and 2 mg/kg, po; format: ADME, organism-based, Canis lupus familiaris; conditions: in vivo; method in brief: as §3
[20] = Volume of distribution at steady state in dog at 1 mg/kg, iv and 2 mg/kg, po; format: ADME, organism-based, Canis lupus familiaris; conditions: in vivo, read-out: Vdss; method in brief: as §4
[21] = Cmax in dog at 1 mg/kg, iv and 2 mg/kg, po; format: ADME, organism-based, Canis lupus familiaris; conditions: in vivo; method in brief: as §3
[22] = AUC in dog at 2 mg/kg, po; format: ADME, organism-based, Canis lupus familiaris; design: dose 2 mg/kg, route oral; conditions: plasma; method in brief: as §3
[23] = Oral bioavailability in dog at 2 mg/kg, po; format: ADME, organism-based, Canis lupus familiaris; conditions: in vivo; method in brief: as §3
[24] = Terminal half life in rhesus monkey at 2 mg/kg, iv and 4 mg/kg, po; format: ADME, organism-based, Macaca mulatta; conditions: in vivo; method in brief: as §4
[25] = Cmax in rhesus monkey at 2 mg/kg, iv and 4 mg/kg, po; format: ADME, organism-based, Macaca mulatta; conditions: in vivo; method in brief: as §3
[26] = Oral bioavailability in rhesus monkey at 4 mg/kg; format: ADME, organism-based, Macaca mulatta; conditions: in vivo; method in brief: as §3
[27] = Plasma protein binding in human; format: ADME, cell-free; conditions: read-out: PPB (converted)
[28] = Plasma protein binding in rat; format: ADME, cell-free; conditions: read-out: PPB (converted)
[29] = Plasma protein binding in dog; format: ADME, cell-free, Canis lupus familiaris; conditions: read-out: PPB (converted)
[30] = Plasma protein binding in monkey; format: ADME, cell-free, Macaca mulatta; conditions: rhesus monkey, read-out: PPB (converted)
[31] = Intrinsic clearance in dog liver microsomes assessed per mg of protein presence of UDPGA; format: ADME, Canis lupus familiaris, Microsome
[32] = Intrinsic clearance in human liver microsomes assessed per mg of protein presence of UDPGA; format: ADME, Microsome
Cytochrome P450 2C9 = Cytochrome P450 2C9 (Homo sapiens, UniProt P11712); experiment: Inhibition of CYP2C9 up to 50 uM; format: ADME
Sequence of Cytochrome P450 2C9 (P11712 whole entry): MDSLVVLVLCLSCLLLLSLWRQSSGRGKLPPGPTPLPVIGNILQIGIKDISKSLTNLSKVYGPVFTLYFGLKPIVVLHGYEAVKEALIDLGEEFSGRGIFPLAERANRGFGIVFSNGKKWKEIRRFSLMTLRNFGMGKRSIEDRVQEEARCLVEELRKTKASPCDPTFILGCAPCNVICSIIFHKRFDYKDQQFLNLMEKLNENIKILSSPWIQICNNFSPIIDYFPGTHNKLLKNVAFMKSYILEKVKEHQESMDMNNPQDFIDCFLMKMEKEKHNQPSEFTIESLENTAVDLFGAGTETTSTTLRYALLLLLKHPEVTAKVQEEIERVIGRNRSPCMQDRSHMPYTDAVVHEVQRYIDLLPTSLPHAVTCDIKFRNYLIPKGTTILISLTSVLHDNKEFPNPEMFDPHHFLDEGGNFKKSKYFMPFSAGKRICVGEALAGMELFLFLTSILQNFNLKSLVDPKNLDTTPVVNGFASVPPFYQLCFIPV

[33] = target: Macrophage metalloelastase (Homo sapiens, UniProt P39900); experiment: Inhibition of MMP12
Sequence of Macrophage metalloelastase (P39900 whole entry): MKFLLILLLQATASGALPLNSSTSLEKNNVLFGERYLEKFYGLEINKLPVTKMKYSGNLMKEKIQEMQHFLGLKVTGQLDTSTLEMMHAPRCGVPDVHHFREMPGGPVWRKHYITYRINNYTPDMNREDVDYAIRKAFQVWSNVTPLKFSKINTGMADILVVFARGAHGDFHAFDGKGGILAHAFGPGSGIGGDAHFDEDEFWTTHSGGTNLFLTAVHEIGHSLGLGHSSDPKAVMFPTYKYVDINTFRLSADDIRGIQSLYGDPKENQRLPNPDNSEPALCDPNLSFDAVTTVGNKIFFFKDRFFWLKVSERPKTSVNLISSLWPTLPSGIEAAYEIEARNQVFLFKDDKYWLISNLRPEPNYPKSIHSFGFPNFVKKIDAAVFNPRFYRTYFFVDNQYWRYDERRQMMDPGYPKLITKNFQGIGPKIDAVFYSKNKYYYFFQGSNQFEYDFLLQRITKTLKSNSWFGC

[34] = target: Protein kinase C alpha type (Homo sapiens, UniProt P17252); experiment: Inhibition of PKCalpha
Homo sapiens = organism: Homo sapiens; experiment: Inhibition of human DNA polymerase gamma up to 50 uM
Mus musculus [35] = experiment: Toxicity in SCID mouse assessed as mortality at 50 mg/kg, ip bid for 5 days; format: organism-based; design: dose 50 mg/kg, route intraperitoneal; conditions: in vivo, 120 h
Mus musculus [36] = experiment: Toxicity in SCID mouse assessed as change in body weight at 50 mg/kg, ip bid for 5 days; format: organism-based; design: dose 50 mg/kg, route intraperitoneal; conditions: in vivo, 120 h
Method in brief: (§5)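 Non-infected SCID mice (n = 3) received 50 mg/kg by intraperitoneal injection twice daily for five consecutive days, as a tolerability run before the infected-mouse study. Body and organ weights were checked for gross changes. Plasma compound levels were measured 12 h after the last dose.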

Mus musculus [37] = experiment: Toxicity in SCID mouse assessed as change in organ weight at 50 mg/kg, ip bid for 5 days; format: organism-based; design: dose 50 mg/kg, route intraperitoneal; conditions: in vivo, 120 h; method in brief: as §5
[38] = Plasma concentration in SCID mouse at 50 mg/kg, ip bid for 5 days measured 12 hrs after last post dose; format: ADME, organism-based; design: dose 50 mg/kg, route intraperitoneal
Method in brief: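 SCID mice (n = 3) were given 50 mg/kg by intraperitoneal injection twice daily for five consecutive days. Plasma compound level was measured 12 h after the last dose.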

[39] = Plasma concentration in HCV1b infected humanized uPA+/+-SCID mouse at 50 mg/kg, ip bid for 4 days measured 12 hrs after last post dose; format: ADME, organism-based; design: dose 50 mg/kg, route intraperitoneal
Method in brief: (§6)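 Three humanized uPA+/+-SCID mice infected with genotype 1b HCV received 10 or 50 mg/kg ip twice daily for 4 days, in PEG400/water 30%/70%. Trough plasma concentration was taken 12 h after the last dose.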

[40] = Plasma concentration in HCV1b infected humanized uPA+/+-SCID mouse at 10 mg/kg, ip bid for 4 days measured 12 hrs after last post dose; format: ADME, organism-based; design: dose 10 mg/kg, route intraperitoneal; method in brief: as §6
Hepatitis C virus [41] = experiment: Antiviral activity against HCV1b infected in humanized uPA+/+-SCID mouse assessed as reduction of plasma viral RNA level at 10 mg/kg, ip bid for 4 days; format: functional, Hepacivirus hominis; conditions: route intraperitoneal
Method in brief: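 Chimeric uPA+/+-SCID mice with human hepatocytes, infected with genotype 1b HCV, were dosed twice daily. The drop in plasma HCV RNA is given as mean log10. Plasma drug concentration was measured 12 h after the last dose.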

CN(C)CCN(C)[C@H]1COc2ccccc2-c2c(C3CCCCC3)c3ccc(C(=O)O)cc3n2C1 [MK-3281]
EC50 (Hepatitis C virus [1]): 38 nM | IC50 (Hepatitis C virus [2]): 6 nM | AUC [3]: 2.4 µM·h | bioavailability [4]: 49% | concentration at 6 h [5]: 420 nM | microsomal CLint [6]: 7 µL/min/mg | microsomal CLint [7]: 3 µL/min/mg | microsomal CLint [8]: 7 µL/min/mg | Kp at 6 h [9]: 5 | EC50 (Hepatitis C virus [10]): 28 nM | EC50 (Hepatitis C virus [11]): 9 nM | EC50 (Hepatitis C virus [12]): 37 nM | EC50 (Hepatitis C virus [13]): 2020 nM | EC50 (Hepatitis C virus [14]): 1830 nM | clearance [15]: 22 mL/min/kg | Vd [16]: 3.7 L/kg | half-life [17]: 204 min | Cmax [18]: 500 nM | clearance [19]: 7 mL/min/kg | Vd [20]: 2.6 L/kg | Cmax [21]: 1000 nM | AUC [22]: 8.6 µM·h | bioavailability [23]: 78% | half-life [24]: 342 min | Cmax [25]: 800 nM | bioavailability [26]: 35% | fraction unbound [27]: 0.031 | fraction unbound [28]: 0.03 | fraction unbound [29]: 0.027 | fraction unbound [30]: 0.074 | microsomal CLint [31]: < 4 µL/min/mg | microsomal CLint [32]: < 4 µL/min/mg | inhibition (INH) (Cytochrome P450 2C9): Not Active | IC50 [33]: 8.3 µM | IC50 [34]: 59 µM | inhibition (Homo sapiens): inactive | Activity (Mus musculus [35]): Non-toxic | Activity (Mus musculus [36]): Non-toxic | Activity (Mus musculus [37]): Non-toxic | concentration at 12 h [38]: 3.6 µM | concentration at 12 h [39]: 2600 nM | concentration at 12 h [40]: 670 nM | fold change (FC) (Hepatitis C virus [41]): 1.4
